Experimental data as given in ChEMBL document CHEMBL1131041 (J Med Chem, 1998).

Legend:
[1] = molecular target: T1, Delta-type opioid receptor (Rattus norvegicus, UniProt P33533); experiment: Displacement of [3H]DADLE from morphine-insensitive Opioid receptor delta 1 (presence of 50 nM morphine) of rat brain membranes; type: cell membranes, Membrane
Method in brief: (§1)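 Rat brain membranes pretreated with (+)-trans-[…], labelled with 2.0 nM [3H]DADLE, plus 50 nM morphine (δcx-2) or 300 nM DELT-II (δcx-1). Incubation 4–6 h at 25 °C in 10 mM Tris-HCl pH 7.4 with 100 mM NaCl, 3 mM MnCl2, 2 μM GTP, 5 mM 2-mercaptoethanol and protease inhibitors. 8–10 concentrations, twice.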

[2] = species: Cavia porcellus; experiment: (§2) Partial agonist activity expressed as inhibition of contraction of guinea pig ileal longitudinal muscle myenteric plexus (GPI) at 1 uM conc.; type: functional, Muscle tissue
Method in brief: (§3)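 Agonist action on electrically driven tissues at 37 °C: GPI (1 g tension, 0.4-ms pulses) and Mg-free MVD (0.5 g, 2-ms pulses), 0.1 Hz. Percent inhibition of contraction height read 10 min after 1 μM compound; for stronger agonists, IC50 from concentration–response curves (2–4 tissues, nonlinear least squares). Selectivity = GPI IC50/MVD IC50.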

[3] = Relative affinity for guinea pig kappa1 and rat delta receptors
[4] = species: Mus musculus; experiment: (§4) Partial agonist activity expressed as inhibition of contraction of mouse vas deferens (MVD) smooth muscle at 1 uM conc.; type: functional, Muscle tissue; method in brief: as §3
[5] = molecular target: T1, Delta-type opioid receptor; experiment: Displacement of [3H]DADLE from morphine-sensitive Opioid receptor delta 1 (presence of 300 nM DELT-II) of rat brain membranes; type: cell membranes, Membrane; method in brief: as §1
[6] = molecular target: Opioid receptors; mu & delta (Rattus norvegicus) (UniProt P33533+P33535); experiment: Relative affinity for mu and delta receptors in rat brain membranes; type: cell membranes
[7] = molecular target: T2, Kappa-type opioid receptor (Cavia porcellus, UniProt P41144); experiment: Displacement of [3H]U-69593 from Opioid receptor kappa 1 of guinea pig brain membranes (pretreated with BIT and FIT to block mu and delta sites)
Method in brief: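 Guinea pig brain membranes pretreated with BIT and FIT, labelled with [3H]U69,593. Incubation 4–6 h at 25 °C in 50 mM Tris-HCl pH 7.4 with protease inhibitors and 1 μg/mL captopril. Nonspecific binding with 1 μM U69,593. 8–10 concentrations, twice.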

[8] = molecular target: Mu-type opioid receptor (Rattus norvegicus, UniProt P33535); experiment: Displacement of [3H]DAMGO from Opioid receptor mu 1 of rat brain membranes; type: cell membranes, Membrane
Method in brief: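 Rat brain membranes labelled with [3H]DAMGO. Incubation 4 h at 25 °C in 50 mM Tris-HCl pH 7.4 with protease inhibitor cocktail. Nonspecific binding defined with 20 μM levallorphan. 8–10 test concentrations, run twice; IC50 and slope factor derived.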

[9] = molecular target: T2, Kappa-type opioid receptor; experiment: Displacement of [125I]OXY from Opioid receptor kappa 2b of guinea pig brain membranes (pretreated with BIT(mu) and FIT(delta) and in the presence of (-)U50,488)
Method in brief: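 Guinea pig brain membranes depleted of μ/δ sites by BIT and FIT, labelled with 0.01 nM [125I]IOXY in presence of 5 μM (−)U50,488. Incubation 4–6 h at 4 °C in 50 mM Tris-HCl pH 7.4 with 10 mM NaCl, protease inhibitors and 1 μg/mL captopril.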

[10] = molecular target: T1, Delta-type opioid receptor; experiment: Displacement of [3H]DADLE from Opioid receptor delta 1 of rat brain membranes (DAMGO quenching mu receptor); type: cell membranes, Membrane
Method in brief: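 Rat brain membranes labelled with [3H]DADLE. Incubation 3–4 h at 25 °C in 10 mM Tris-HCl pH 7.4 with 100 mM choline chloride, 3 mM MnCl2, 100 nM DAMGO (μ block) and protease inhibitors. Levallorphan 20 μM for nonspecific binding. 8–10 concentrations, duplicate runs.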

[11] = molecular target: Delta-type opioid receptor (Mus musculus) (UniProt P32300); experiment: Displacement of DPDPE from Opioid receptor delta 1 of mouse vas deferens (MVD)smooth muscle
Method in brief: (§5)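 Mouse vas deferens (male ICR, 25–40 g) in Mg-free oxygenated Krebs at 37 °C, 0.5 g tension; transmural 0.1 Hz, 2-ms pulses, supramaximal voltage. Control DPDPE curve first; then 1 μM compound 30 min, 30 min wash, cumulative DPDPE curve (3-min steps) repeated. IC50 ratio = shifted/control IC50; Ke = [antagonist]/(ratio − 1); n ≥ 3.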

[12] = molecular target: Opioid receptors; mu & delta (Homo sapiens) (UniProt P41143+P35372); experiment: IC50 selectivity for mu receptor of guinea pig Ileum (GPI) and delta receptor of delta opioid receptor of mouse vas deferens (MVD) smooth muscle preparation; type: tissue-based; method in brief: as §3
[13] = species: Mus musculus; experiment: as §4; type: functional, organism-based; conditions: Muscle tissue; method in brief: as §3
[14] = species: Cavia porcellus; experiment: as §2; type: functional, organism-based; conditions: Muscle tissue; method in brief: as §3
[15] = molecular target: Delta-type opioid receptor (Mus musculus) (UniProt P32300); experiment: Displacement of DPDPE from Opioid receptor delta 1 of mouse vas deferens (MVD) smooth muscle; method in brief: as §5
[16] = Selectivity for mu receptor of guinea pig Ileum (GPI) and delta receptor of delta opioid receptor of mouse vas deferens (MVD) smooth muscle preparation; type: tissue-based
[17] = species: Cavia porcellus; experiment: Binding affinity of compound was measured on electrically stimulated guinea pig ileal longitudinal muscle myenteric plexus (GPI) preparation using PL017 as standard antagonist; type: functional; conditions: Muscle tissue
Method in brief: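 Electrically stimulated guinea pig ileum longitudinal muscle–myenteric plexus (male Hartley, 250–500 g) in oxygenated Krebs at 37 °C, 1 g tension; 0.1 Hz, 0.4-ms pulses. Tissue preincubated 30 min with 1 μM compound, washed 30 min, then cumulative PL-017 curve repeated. Ke = [antagonist]/(IC50 ratio − 1); n ≥ 3.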

[18] = molecular target: Mu-type opioid receptor (Mus musculus) (UniProt P42866); experiment: Compound was tested for antagonist activity against dOpioid receptor mu 1 on electrically stimulated guinea pig ileal longitudinal muscle myenteric plexus (GPI) using PL017as standard antagonist; e denotes 'the agonist effects precluded the determination of antagonist effects'; type: functional; conditions: Cavia porcellus; filed as agonist; target entry is the homologue from another species
Method in brief: (§6)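 Guinea pig ileum longitudinal muscle–myenteric plexus (male Hartley, 250–500 g) in oxygenated Krebs at 37 °C, 1 g tension; 0.1 Hz, 0.4-ms pulses, supramaximal voltage. Control PL-017 curve first; 1 μM compound 30 min, 30 min wash, cumulative PL-017 curve repeated. IC50 ratio = antagonized/unantagonized IC50; n ≥ 3.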

[19] = molecular target: Delta-type opioid receptor (Mus musculus) (UniProt P32300); experiment: Compound was tested for antagonist activity against Opioid receptor delta 1 on mouse vas deferens (MVD) smooth muscle preparation using DPDPE as antagonist ligand; e denotes the agonist effects precluded the determination of antagonist effects; type: functional; conditions: filed as agonist; method in brief: as §5
[20] = molecular target: Mu-type opioid receptor (Mus musculus) (UniProt P42866); experiment: Compound was tested for antagonist activity against Opioid receptor mu 1 on electrically stimulated guinea pig ileal longitudinal muscle myenteric plexus (GPI) using PL017 as antagonist ligand. IC50 ratio = IC50(agonist)/IC50 (control); type: functional; conditions: Cavia porcellus; target entry is the homologue from another species; method in brief: as §6

T2 sequence (P41144 whole entry): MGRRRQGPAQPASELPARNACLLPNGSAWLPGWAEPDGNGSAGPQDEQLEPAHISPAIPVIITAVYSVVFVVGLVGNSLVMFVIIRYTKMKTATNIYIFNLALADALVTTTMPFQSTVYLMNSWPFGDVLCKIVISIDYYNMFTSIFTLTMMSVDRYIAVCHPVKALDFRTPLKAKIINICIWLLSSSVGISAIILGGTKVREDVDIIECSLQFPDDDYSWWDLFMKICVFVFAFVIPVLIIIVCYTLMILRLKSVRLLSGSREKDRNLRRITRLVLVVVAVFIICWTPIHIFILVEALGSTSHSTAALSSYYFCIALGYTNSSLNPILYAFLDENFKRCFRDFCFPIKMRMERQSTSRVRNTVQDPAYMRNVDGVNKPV
Mu-type opioid receptor, sequence (P33535 whole entry): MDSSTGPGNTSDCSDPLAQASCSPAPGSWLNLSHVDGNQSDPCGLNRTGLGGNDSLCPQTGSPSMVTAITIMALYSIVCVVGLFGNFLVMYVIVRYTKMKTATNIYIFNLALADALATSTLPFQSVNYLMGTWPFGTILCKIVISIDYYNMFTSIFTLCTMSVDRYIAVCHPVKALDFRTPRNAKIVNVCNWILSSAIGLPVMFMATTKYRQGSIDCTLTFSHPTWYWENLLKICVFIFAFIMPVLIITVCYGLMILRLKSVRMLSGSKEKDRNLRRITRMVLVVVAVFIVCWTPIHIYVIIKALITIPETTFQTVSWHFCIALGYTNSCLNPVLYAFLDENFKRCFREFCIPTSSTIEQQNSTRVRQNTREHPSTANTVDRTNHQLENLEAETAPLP
T1 sequence (P33533 whole entry): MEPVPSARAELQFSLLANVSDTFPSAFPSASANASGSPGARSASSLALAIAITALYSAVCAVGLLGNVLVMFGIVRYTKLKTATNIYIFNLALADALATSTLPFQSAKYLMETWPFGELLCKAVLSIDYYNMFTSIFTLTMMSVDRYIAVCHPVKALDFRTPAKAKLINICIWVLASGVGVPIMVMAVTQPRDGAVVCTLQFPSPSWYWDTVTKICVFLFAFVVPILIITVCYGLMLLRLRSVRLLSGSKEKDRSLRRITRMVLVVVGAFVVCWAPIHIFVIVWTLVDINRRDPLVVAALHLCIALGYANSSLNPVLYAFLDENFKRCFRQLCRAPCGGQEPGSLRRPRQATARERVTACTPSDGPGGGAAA
Opioid receptors; mu & delta (Rattus norvegicus), sequence (P33533 whole entry, looked up): as the sequence (P33533 whole entry) above
Opioid receptors; mu & delta (Rattus norvegicus), sequence (P33535 whole entry, looked up): as the sequence (P33535 whole entry) above
Delta-type opioid receptor (Mus musculus), sequence (P32300 whole entry): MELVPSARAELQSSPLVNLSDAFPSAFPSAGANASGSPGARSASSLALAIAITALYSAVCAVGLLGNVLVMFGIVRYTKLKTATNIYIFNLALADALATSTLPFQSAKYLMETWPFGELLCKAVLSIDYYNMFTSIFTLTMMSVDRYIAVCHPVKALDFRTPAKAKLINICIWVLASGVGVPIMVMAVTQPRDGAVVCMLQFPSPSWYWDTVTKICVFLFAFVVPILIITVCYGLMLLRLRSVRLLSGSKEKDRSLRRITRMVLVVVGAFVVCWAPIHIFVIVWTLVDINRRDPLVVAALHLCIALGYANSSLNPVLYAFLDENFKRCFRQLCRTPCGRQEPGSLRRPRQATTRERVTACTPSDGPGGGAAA
Opioid receptors; mu & delta (Homo sapiens), sequence (P35372 whole entry, looked up): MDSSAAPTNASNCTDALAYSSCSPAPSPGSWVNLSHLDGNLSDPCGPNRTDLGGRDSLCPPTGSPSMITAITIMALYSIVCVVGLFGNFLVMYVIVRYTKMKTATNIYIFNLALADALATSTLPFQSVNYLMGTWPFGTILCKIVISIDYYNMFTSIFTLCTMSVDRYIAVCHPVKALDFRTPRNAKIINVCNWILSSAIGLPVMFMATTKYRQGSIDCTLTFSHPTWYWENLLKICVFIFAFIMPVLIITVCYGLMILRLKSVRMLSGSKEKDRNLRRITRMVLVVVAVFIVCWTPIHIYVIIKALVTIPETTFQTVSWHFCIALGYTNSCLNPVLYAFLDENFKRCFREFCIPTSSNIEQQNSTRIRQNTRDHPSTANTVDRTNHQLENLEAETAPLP
Opioid receptors; mu & delta (Homo sapiens), sequence (P41143 whole entry, looked up): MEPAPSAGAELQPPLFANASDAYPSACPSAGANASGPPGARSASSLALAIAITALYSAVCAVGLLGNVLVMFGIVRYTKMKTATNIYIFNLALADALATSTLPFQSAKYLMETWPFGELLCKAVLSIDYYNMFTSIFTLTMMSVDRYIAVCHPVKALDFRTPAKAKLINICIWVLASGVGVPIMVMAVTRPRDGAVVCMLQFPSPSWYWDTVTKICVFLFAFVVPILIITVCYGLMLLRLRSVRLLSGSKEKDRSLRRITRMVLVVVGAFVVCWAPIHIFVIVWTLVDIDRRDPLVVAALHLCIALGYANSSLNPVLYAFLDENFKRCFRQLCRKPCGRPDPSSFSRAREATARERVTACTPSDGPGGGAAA
Mu-type opioid receptor (Mus musculus), sequence (P42866 whole entry): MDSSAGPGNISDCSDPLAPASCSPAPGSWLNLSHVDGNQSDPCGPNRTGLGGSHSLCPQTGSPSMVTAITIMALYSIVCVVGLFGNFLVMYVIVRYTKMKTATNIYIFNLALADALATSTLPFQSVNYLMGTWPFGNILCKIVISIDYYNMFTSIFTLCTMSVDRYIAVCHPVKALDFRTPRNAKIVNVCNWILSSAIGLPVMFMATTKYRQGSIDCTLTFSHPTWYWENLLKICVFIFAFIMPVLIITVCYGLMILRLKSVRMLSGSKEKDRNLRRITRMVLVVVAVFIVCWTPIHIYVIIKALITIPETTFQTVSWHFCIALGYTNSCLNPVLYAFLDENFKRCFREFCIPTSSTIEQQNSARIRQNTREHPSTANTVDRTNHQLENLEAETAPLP

Row | SMILES | Ki [1] [nM] | Max response [2] [%] | Selectivity ratio [3] | Max response [4] [%] | Ki [5] [nM] | Selectivity ratio [6] | Ki [7] [nM] | Ki [8] [nM] | Ki [9] [nM] | Ki [10] [nM] | Ke [11] [nM] | Selectivity ratio [12] | IC50 [13] [nM] | IC50 [14] [nM] | Ratio [15] | Selectivity ratio [16] | Ke [17] [nM] | Ratio [18] | Ratio [19] | Ratio [20]
1 | Oc1ccc2c3c1OC1c4[nH]c5cccc(OCc6ccccc6)c5c4C[C@@]4(O)[C@@H](C2)N(CC2CC2)CC[C@]314 (stereo not given in full) | 17.2 | 86 | 36 | 70 | 74.1 | 24 | 539 | 360 | 109 | 14.8 | – | – | – | – | – | – | – | – | – | –
2 | Oc1ccc2c3c1OC1c4[nH]c5c(Oc6ccccc6)cccc5c4C[C@@]4(O)[C@@H](C2)N(CC2CC2)CC[C@]314 (stereo not given in full) | 0.61 | – | 47 | – | 18.7 | 48 | 33.6 | 34.2 | 56.8 | 0.71 | 0.25 | 0.11 | 4100 | 450 | 4000 | – | – | – | – | –
3 | Oc1ccc2c3c1OC1c4[nH]c5ccc(Oc6ccccc6)cc5c4C[C@@]4(O)[C@@H](C2)N(CC2CC2)CC[C@]314 (stereo not given in full) | 4.9 | 8 | 4 | 11 | 204 | 16 | 75.2 | 292 | 199 | 17.9 | 11 | – | – | – | 93 | 70 | 770 | – | – | –
4 | Oc1ccc2c3c1OC1c4[nH]c5ccc(/C=C/c6ccccn6)cc5c4C[C@@]4(O)[C@@H](C2)N(CC2CC2)CC[C@]314 (stereo not given in full) | 4 | – | 5 | – | 17.4 | 21 | 20.1 | 76 | 21.4 | 3.7 | – | 12 | 220 | 2600 | – | – | – | Agonist | Agonist | –
5 | Oc1ccc2c3c1OC1c4[nH]c5ccc(-c6ccccc6)cc5c4C[C@@]4(O)[C@@H](C2)N(CC2CC2)CC[C@]314 (stereo not given in full) | 24.7 | 0 | 22 | 25 | 121 | 10 | 354 | 165 | 186 | 15.8 | 9.4 | – | – | – | 110 | 12 | 110 | – | – | –
6 | Oc1ccc2c3c1OC1c4[nH]c5cccc(Oc6ccccc6)c5c4C[C@@]4(O)[C@@H](C2)N(CC2CC2)CC[C@]314 (stereo not given in full) | 114 | 28 | 19 | 27 | 395 | 21 | 1310 | 1430 | 353 | 67.9 | 17 | – | – | – | – | 35 | 590 | – | – | 2.7
7 | Oc1ccc2c3c1OC1c4[nH]c5cc(-c6ccccc6)ccc5c4C[C@@]4(O)[C@@H](C2)N(CC2CC2)CC[C@]314 (stereo not given in full) | 14.2 | 2 | 35 | 36 | 299 | 71 | 632 | 1280 | 660 | 18 | 21 | – | – | – | 49 | – | – | – | – | –
